Assay results pooled from the literature.
Protocols differ between the studies behind these lines.
Organism: Staphylococcus aureus

Structure (SMILES) | assay | test system | conditions | measurement | value
CC1(C)S[C@@H]2[C@H](NC(=O)[C@H](N)c3ccccc3)C(=O)N2[C@H]1C(=O)O | microbial growth | MRSA | clinical isolate | MIC90 | > 128 µg/mL
O=C(O)c1cn(C2CC2)c2cc(N3CCNCC3)c(F)cc2c1=O | microbial growth, well diffusion | MRSA | 20 µg/mL | inhibition zone | 3 mm
COc1ccc2cc3[n+](cc2c1OC)CCc1cc2c(cc1-3)OCO2 | microbial growth |  | 24 h | MIC50 | 72 µM
CCS(=O)(=O)Oc1ccc(C=NNC(=O)CSc2nc3ccc(Cl)cc3c(=O)n2-c2ccccc2)cc1 | microbial growth, well diffusion | MRSA | 20 µg/mL | inhibition zone | 2 mm
CN[C@H](CC(C)C)C(=O)N[C@H]1C(=O)N[C@@H](CC(N)=O)C(=O)N[C@H]2C(=O)N[C@H]3C(=O)N[C@H](C(=O)N[C@H](C(=O)O)c4cc(O)cc(O)c4-c4cc3ccc4O)[C@H](O)c3ccc(c(Cl)c3)Oc3cc2cc(c3O[C@@H]2O[C@H](CO)[C@@H](O)[C@H](O)[C@H]2O[C@H]2C[C@](C)(N)[C@H](O)[C@H](C)O2)Oc2ccc(cc2Cl)[C@H]1O | microbial growth | MSSA | clinical isolate | MIC90 | 1 µg/mL
CN1CCN(CCCN2c3ccccc3Sc3ccc(Cl)cc32)CC1 | microbial killing, broth dilution | ATCC43300 | 18 h | MBC | 64 µg/mL
COc1ccc(C=NNC(=O)CSc2nc3c(C)cccc3c(=O)n2-c2ccccc2)cc1OS(C)(=O)=O | microbial growth, well diffusion | MRSA | 20 µg/mL | inhibition zone | 3 mm
C=C[C@]1(C)C[C@@H](OC(=O)CS[C@@H]2C[C@H]3CC[C@@H](C2)N3C)[C@]2(C)[C@H](C)CC[C@]3(CCC(=O)[C@H]32)[C@@H](C)[C@@H]1O | microbial growth | MSSA | clinical isolate | MIC90 | 0.0625 µg/mL
CN(C)CCCN1c2ccccc2Sc2ccc(C(F)(F)F)cc21 | microbial killing, broth dilution | ATCC43300 | 18 h | MBC | 64 µg/mL
[H]/N=C(/N)N[C@H]1[C@H](O)[C@@H](O)[C@H](O[C@@H]2O[C@@H](C)[C@](O)(C=O)[C@H]2O[C@@H]2O[C@@H](CO)[C@H](O)[C@@H](O)[C@@H]2NC)[C@@H](N/C(N)=N\[H])[C@@H]1O | microbial growth, well diffusion | MTCC96 | 1000 µg/mL, 18 h | inhibition zone | 24 mm
CCCS(=O)(=O)Oc1ccc(C=NNC(=O)CSc2nc3c(C)cccc3c(=O)n2-c2ccccc2)cc1OC | microbial growth, well diffusion | MRSA | 20 µg/mL | inhibition zone | 4 mm
O=C(O)c1cn(C2CC2)c2cc(N3CCNCC3)c(F)cc2c1=O | microbial growth, broth dilution |  |  | MIC90 | 3.13 µM
CC[C@H]1OC(=O)[C@H](C)[C@@H](O[C@H]2C[C@@](C)(OC)[C@@H](O)[C@H](C)O2)[C@H](C)[C@@H](O[C@@H]2O[C@H](C)C[C@H](N(C)C)[C@H]2O)[C@](C)(O)C[C@@H](C)/C(=N\OCOCCOC)[C@H](C)[C@@H](O)[C@]1(C)O | microbial growth | MSSA | clinical isolate | MIC90 | 64 µg/mL
O=C(/C=C/C=C/c1ccccc1)c1ccccc1OCc1ccccc1Cl | microbial growth, well diffusion | MTCC96 | 1000 µg/mL, 18 h | inhibition zone | 7 mm
CC(=O)NC[C@H]1CN(c2ccc(N3CCOCC3)c(F)c2)C(=O)O1 | microbial growth | MRSA | clinical isolate | MIC90 | 2 µg/mL
CCCS(=O)(=O)Oc1cc(C=NNC(=O)CSc2nc3c(C)cccc3c(=O)n2-c2ccccc2)ccc1OC | microbial growth, well diffusion | MRSA | 20 µg/mL | inhibition zone | 2 mm
O=C(/C=C/C=C/c1ccccc1)c1ccccc1OCc1ccc(Cl)cc1 | microbial growth, well diffusion | MTCC96 | 1000 µg/mL, 18 h | inhibition zone | 7 mm
